As usually defined, the EC50 is the concentration at which the effect is half-maximal. Read a low EC50 as an effect from little substance. For orientation: Ki means the equilibrium dissociation constant of an inhibitor or competing ligand from its target.

Structures are written as SMILES.

For one test, the system named is HuTu80. The experiment in a line: Inhibition of growth (cytotoxicity) of HuTu 80 cell line in vitro. The test is classed as functional, cell-based. As to conditions: Homo sapiens. An outline of the steps: (§1)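 About 1 × 10^5 L1210 or HuTu 80 cells in 1 mL of their original medium with inhibitor, 37 °C for 72 h; counted by Coulter counter (10- to 20-fold growth in controls). EC50 = concentration reducing growth 50% versus inhibitor-free controls.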

The next test relates to L1210. The experiment in a line: Inhibition of growth (cytotoxicity) of L1210 cell line in vitro. As to conditions: Mus musculus. Type of test: functional, cell-based. An outline of the steps: as §1
In another test the target is Lacticaseibacillus casei. In words: Inhibition constant (Ki) was determined in Lactobacillus casei. Type of test: functional.
Test [1] deals with T1, Dihydrofolate reductase (Homo sapiens, UniProt P00374).
T1 sequence (P00374 whole entry): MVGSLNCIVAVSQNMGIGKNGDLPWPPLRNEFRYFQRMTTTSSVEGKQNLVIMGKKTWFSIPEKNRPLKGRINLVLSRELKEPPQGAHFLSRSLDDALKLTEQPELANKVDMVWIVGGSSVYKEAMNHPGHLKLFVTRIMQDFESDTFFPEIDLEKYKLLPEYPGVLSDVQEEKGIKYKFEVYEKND
In words: Inhibition of dihydrofolate reductase in HeLa cells. Type of test: cell-based. The settings on record: read-out: I50.

The target of test [2] is Dihydrofolate reductase (Lactobacillus casei, UniProt P00381). The experiment in a line: Inhibition of dihydrofolate reductase in Lactobacillus casei. As to conditions: read-out: I50. On the set-up: species or system Lacticaseibacillus casei. An outline of the steps: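 L. casei DHFR purified to homogeneity from an MTX-resistant overproducer strain, with enzyme level (4–5 × 10^-9 M) set by MTX titration. […] Rates were taken from the linear 0.5–2 min region. I50 is the concentration halving the rate; Ki is from the Cha equation, correcting for inhibitor depletion.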

The target of test [3] is T2, Dihydrofolate reductase (Escherichia coli, UniProt P0ABQ4).
T2 sequence (P0ABQ4 whole entry): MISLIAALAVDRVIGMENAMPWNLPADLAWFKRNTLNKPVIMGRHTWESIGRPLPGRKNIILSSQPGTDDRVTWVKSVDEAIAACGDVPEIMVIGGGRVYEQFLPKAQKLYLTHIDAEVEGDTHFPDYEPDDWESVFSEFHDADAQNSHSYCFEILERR
The experiment in a line: Inhibition of dihydrofolate reductase in Escherichia coli. The settings on record: read-out: I50. An outline of the steps:
(§2)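 E. coli MB 1428 MTX-resistant overproducer DHFR purified to homogeneity by MTX affinity chromatography; spectrophotometric assay at pH 7.2 with 40 μM NADPH and 44 μM dihydrofolate (Km 0.44 μM); enzyme 4 to 5×10^-9 M, titrated with MTX. Rates taken over linear 0.5–2 min (<10% substrate used). I50 = half of control rate; Ki from I50 via Cha equation corrected for enzyme-bound inhibitor.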

The subject of another test is Escherichia coli. The experiment in a line: Inhibition constant (Ki) was determined in Escherichia coli. The test is classed as functional. The method in brief:
as §2

Chain of Dihydrofolate reductase (Lactobacillus casei, UniProt P00381) (P00381 whole entry): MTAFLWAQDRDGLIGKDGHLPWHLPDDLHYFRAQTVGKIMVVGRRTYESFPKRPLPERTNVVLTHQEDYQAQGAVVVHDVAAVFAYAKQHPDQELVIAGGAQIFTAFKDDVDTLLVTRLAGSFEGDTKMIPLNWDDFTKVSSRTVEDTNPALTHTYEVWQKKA

Turning to `Nc1nc(N)c2nc(CNc3ccc(C(=O)NC(CCC(=O)O)C(=O)O)cc3F)cnc2n1` (configuration not stated), the figures for the EC50 with HuTu80 and with L1210 were 2.3 nM and 1 nM, respectively. The Ki at Lacticaseibacillus casei is 0.06 nM; with Escherichia coli it was 0.03 nM. The IC50 worked out at 19 nM on Dihydrofolate reductase [1], 3.5 nM on Dihydrofolate reductase [2] and 5 nM at Dihydrofolate reductase [3].
For the molecule `Nc1nc(N)c2nc(CNc3ccc(C(=O)NC(CCC(=O)O)C(=O)O)c(F)c3)cnc2n1` (configuration not stated), the EC50 in the test with HuTu80 was 4.8 nM; in the test with L1210, 2.3 nM. The Ki at Lacticaseibacillus casei turned out to be 0.095 nM; with Escherichia coli it was 0.08 nM. Further, the IC50 on Dihydrofolate reductase [1] stood at 27 nM; at Dihydrofolate reductase [2], 4.7 nM; at Dihydrofolate reductase [3], 10 nM.
Take `Nc1nc(N)c2nc(CNc3ccc(C(=O)N[C@@H](CCC(=O)O)C(=O)O)cc3)cnc2n1` [AMINOPTERIN]: the EC50 in the test on HuTu80 amounted to 4.7 nM; in the test on L1210, 1.8 nM. The Ki is 0.11 nM on Lacticaseibacillus casei and 0.09 nM in the test on Escherichia coli. Also, the IC50 came out at 5 nM on Dihydrofolate reductase [2] and 11 nM on Dihydrofolate reductase [3].
Turning to `CN(Cc1cnc2nc(N)nc(N)c2n1)c1ccc(C(=O)N[C@@H](CCC(=O)O)C(=O)O)cc1` [METHOTREXATE], the figures for the half-maximal effective concentration (EC50) with HuTu80 and in the test with L1210 were 4.5 nM and 3.2 nM, respectively.

For the origin of these results see ChEMBL document CHEMBL1122445, “Novel fluorinated antifolates. Enzyme inhibition and cytotoxicity studies on 2'- and 3'-fluoroaminopterin” (J Med Chem, 1983).
